In ChEMBL document CHEMBL4390645, “Novel prenyloxy chalcones as potential leishmanicidal and trypanocidal agents: Design, synthesis and evaluation” (Eur J Med Chem, 2019):
The source made the active and inactive calls. No cut-off for these calls is given here.

Assays:
Leishmania mexicana [1] = assay: Antileishmanial activity against Leishmania mexicana MNYC-BZ/62/M379 promastigotes assessed as metabolic inhibition at 10 ug/ml after 24 hrs by MTT assay relative to control; format: functional; conditions: MNYC-BZ/62/M379, 24 h
In short: (§1)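 Stationary-phase (7-day) metacyclic promastigotes, 5 x 10^5 per well in 100 µL RPMI 1640 with 10% heat-inactivated FBS and penicillin-streptomycin. Compounds from 10 mg/mL DMSO stock, diluted in PBS. Screen at 10 µg/mL in triplicate; actives serially diluted from 20 µg/mL. 27°C, dark, 24 h, then MTT 24 h. SDS/HCl solubilization, A570 vs blank. IC50 by Probit. Amphotericin B reference.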

Trypanosoma cruzi [2] = assay: Antitrypanosomal activity against Trypanosoma cruzi MHOM/MX/1994/INC5 epimastigotes assessed as metabolic inhibition at 10 ug/ml after 24 hrs by MTT assay relative to control; format: functional; conditions: MHOM/MX/1994/INC5, 24 h
Trypanosoma cruzi [3] = assay: Antitrypanosomal activity against Trypanosoma cruzi MHOM/MX/1994/INC5 epimastigotes assessed as growth inhibition measured after 24 hrs by MTT assay; format: functional, organism-based; conditions: MHOM/MX/1994/INC5, 24 h
[4] = Cytotoxicity against mouse J774.A1 cells assessed as reduction in cell viability measured after 20 hrs by MTT assay; format: cell-based
In short: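 J774A.1 macrophages, 5x10^4/well, preincubated 24 h at 37 °C, 5% CO2. Compounds at several concentrations in triplicate for 20 h, untreated cells as control. MTT added for 4 h, then 10% SDS/0.01N HCl, absorbance read. CC50 by Probit concentration-response.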

[5] = Selectivity index, ratio of CC50 for mouse J774.A1 cells to IC50 for antitrypanosomal activity against Trypanosoma cruzi MHOM/MX/1994/INC5 epimastigotes; format: toxicity; conditions: read-out: Ratio CC50/IC50
In short: (§2)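 SI = CC50 (J774A.1, 20 h MTT) divided by parasite IC50 (24 h MTT), both Probit-derived.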

Leishmania mexicana [6] = assay: Antileishmanial activity against Leishmania mexicana MNYC-BZ/62/M379 promastigotes assessed as growth inhibition measured after 24 hrs by MTT assay; format: functional, organism-based; conditions: MNYC-BZ/62/M379, 24 h; in short: as §1
[7] = Selectivity index, ratio of CC50 for mouse J774.A1 cells to IC50 for antileishmanial activity against Leishmania mexicana MNYC-BZ/62/M379 promastigotes; format: toxicity; conditions: read-out: Ratio CC50/IC50; in short: as §2
Leishmania mexicana [8] = assay: Antileishmanial activity against Leishmania mexicana MNYC-BZ/62/M379 promastigotes assessed as metabolic inhibition at 0.5 ug/ml after 24 hrs by MTT assay relative to control; format: functional; conditions: MNYC-BZ/62/M379, 24 h
Leishmania major = assay: Antileishmanial activity against Leishmania major amastigotes; format: functional, organism-based
Leishmania donovani = assay: Antileishmanial activity against Leishmania donovani amastigotes; format: functional, organism-based
Leishmania mexicana [9] = assay: Induction of morphological changes in Leishmania mexicana MNYC-BZ/62/M379 promastigotes assessed as decrease in cell density at 1.25 to 20 ug/ml measured after 24 hrs by giemsa staining using light microscopic method; format: functional, organism-based
In short: (§3)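 Parasites exposed 24 h to a range of compound concentrations, Giemsa-stained, examined by light microscopy at 100x for morphology and cell density.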

Leishmania mexicana [10] = assay: Induction of morphological changes in Leishmania mexicana MNYC-BZ/62/M379 promastigotes assessed as rounded cells at 3 multiples of IC50 concentration and measured after 24 hrs by giemsa staining using light microscopic method; format: functional, organism-based
Leishmania mexicana [11] = assay: Induction of morphological changes in Leishmania mexicana MNYC-BZ/62/M379 promastigotes assessed as cell death at 3 multiples of IC50 concentration and measured after 24 hrs by giemsa staining using light microscopic method; format: functional, organism-based
Leishmania mexicana [12] = assay: Induction of morphological changes in Leishmania mexicana MNYC-BZ/62/M379 promastigotes assessed as decrease in flagella length at 3 multiples of IC50 concentration and measured after 24 hrs by giemsa staining using light microscopic method; format: functional, organism-based
Trypanosoma cruzi [13] = assay: Induction of morphological changes in Trypanosoma cruzi MHOM/MX/1994/INC5 epimastigotes assessed as decrease in cell density measured after 24 hrs by giemsa staining using light microscopic method; format: functional, organism-based; in short: as §3

COc1cc(/C=C/C(=O)c2cc(OC)c(OC)c(OC)c2)ccc1OC/C=C(\C)CCC=C(C)C
inhibition at 10 µg/mL (Leishmania mexicana [1]): 11.3%
inhibition at 10 µg/mL (Trypanosoma cruzi [2]): 31.6%

CC1CS(=O)(=O)CCN1/N=C/c1ccc([N+](=O)[O-])o1 (stereo not drawn) [NIFURTIMOX]
IC50 (Trypanosoma cruzi [3]): 8.7 µM
CC50 at 20 h [4]: 201 µM
selectivity ratio [5]: 23.1

COc1ccc(C(=O)/C=C/c2ccc(OCC=C(C)C)c(OC)c2)cc1
inhibition at 10 µg/mL (Leishmania mexicana [1]): 25.5%
inhibition at 10 µg/mL (Trypanosoma cruzi [2]): 2.6%

COc1cc(C(=O)/C=C/c2ccc(O)cc2)ccc1OCC=C(C)C
inhibition at 10 µg/mL (Leishmania mexicana [1]): 4.6%
inhibition at 10 µg/mL (Trypanosoma cruzi [2]): 16.3%

COc1ccc(/C=C/C(=O)c2ccc(OCC=C(C)C)c(OC)c2)cc1OC
inhibition at 10 µg/mL (Leishmania mexicana [1]): 15.6%
inhibition at 10 µg/mL (Trypanosoma cruzi [2]): 25.3%

COc1ccc(/C=C/C(=O)c2ccc(OC/C=C(\C)CCC=C(C)C)c(OC)c2)cc1
inhibition at 10 µg/mL (Leishmania mexicana [1]): 0%
inhibition at 10 µg/mL (Trypanosoma cruzi [2]): -11.6%

COc1cc(C(=O)/C=C/c2ccc(OC/C=C(\C)CCC=C(C)C)c(OC)c2)ccc1OCC=C(C)C
inhibition at 10 µg/mL (Leishmania mexicana [1]): -3.2%
inhibition at 10 µg/mL (Trypanosoma cruzi [2]): 33.2%

C[C@@H]1[C@H](O)[C@@H](C)/C=C/C=C/C=C/C=C/C=C/C=C/C=C/[C@H](O[C@@H]2O[C@H](C)[C@@H](O)[C@H](N)[C@@H]2O)C[C@@H]2O[C@](O)(C[C@@H](O)C[C@@H](O)[C@H](O)CC[C@@H](O)C[C@@H](O)CC(=O)O[C@H]1C)C[C@H](O)[C@H]2C(=O)O [AMPHOTERICIN B]
IC50 (Leishmania mexicana [6]): 0.28 µM
CC50 at 20 h [4]: 60.7 µM
selectivity ratio [7]: 216
inhibition at 0.5 µg/mL (Leishmania mexicana [8]): 99%

COc1cc(C(=O)/C=C/c2ccc(O)cc2)ccc1OC/C=C(\C)CCC=C(C)C
inhibition at 10 µg/mL (Leishmania mexicana [1]): 4.9%
inhibition at 10 µg/mL (Trypanosoma cruzi [2]): -5.5%

COc1ccc(/C=C/C(=O)c2ccc(OC/C=C(\C)CCC=C(C)C)c(OC)c2)cc1OC
inhibition at 10 µg/mL (Leishmania mexicana [1]): 27.3%
inhibition at 10 µg/mL (Trypanosoma cruzi [2]): 28.3%

CC(C)=CCC/C(C)=C/COc1cccc(/C=C/C(=O)c2ccccc2)c1
IC50 (Leishmania major): 1.4 to 88.8 µM
IC50 (Leishmania donovani): 1.4 to 88.8 µM

COc1cc(/C=C/C(=O)c2ccc(O)cc2)ccc1OCC=C(C)C
inhibition at 10 µg/mL (Leishmania mexicana [1]): 17.7%
inhibition at 10 µg/mL (Trypanosoma cruzi [2]): 23.8%

O=C(Cn1ccnc1[N+](=O)[O-])NCc1ccccc1 [BENZNIDAZOLE]
inhibition at 10 µg/mL (Trypanosoma cruzi [2]): 77.4%
IC50 (Trypanosoma cruzi [3]): 42.3 µM
CC50 at 20 h [4]: 352 µM

COc1cc(C(=O)/C=C/c2cc(OC)c(OC)c(OC)c2)ccc1OCC=C(C)C
inhibition at 10 µg/mL (Leishmania mexicana [1]): 59.1%
inhibition at 10 µg/mL (Trypanosoma cruzi [2]): 80.3%
IC50 (Leishmania mexicana [6]): 20.7 µM
IC50 (Trypanosoma cruzi [3]): 17.8 µM
CC50 at 20 h [4]: 25.6 µM
selectivity ratio [7]: 1.24
selectivity ratio [5]: 1.43

COc1cc(/C=C/C(=O)c2ccc(OC/C=C(\C)CCC=C(C)C)c(OC)c2)ccc1OC/C=C(\C)CCC=C(C)C
inhibition at 10 µg/mL (Leishmania mexicana [1]): 1%
inhibition at 10 µg/mL (Trypanosoma cruzi [2]): 45%
IC50 (Trypanosoma cruzi [3]): 30.4 µM
CC50 at 20 h [4]: 1020 µM
selectivity ratio [5]: 33.5

COc1cc(/C=C/C(=O)c2ccc(OCC=C(C)C)c(OC)c2)ccc1OCC=C(C)C
inhibition at 10 µg/mL (Leishmania mexicana [1]): 3.9%
inhibition at 10 µg/mL (Trypanosoma cruzi [2]): 20%

COc1ccc(C(=O)/C=C/c2ccc(OCC=C(C)C)c(OC)c2)cc1OC
inhibition at 10 µg/mL (Leishmania mexicana [1]): 48.3%
inhibition at 10 µg/mL (Trypanosoma cruzi [2]): 11.8%
IC50 (Leishmania mexicana [6]): 31.8 µM
CC50 at 20 h [4]: 1750 µM
selectivity ratio [7]: 55.1

CC(C)=CCOc1ccccc1/C=C/C(=O)c1ccccc1
IC50 (Leishmania major): 1.4 to 88.8 µM
IC50 (Leishmania donovani): 1.4 to 88.8 µM

CC(C)=CCC/C(C)=C/COc1ccccc1/C=C/C(=O)c1ccccc1
IC50 (Leishmania major): 1.4 to 88.8 µM
IC50 (Leishmania donovani): 1.4 to 88.8 µM

CC(C)=CCC/C(C)=C/CC/C(C)=C/COc1cccc(/C=C/C(=O)c2ccccc2)c1
IC50 (Leishmania major): 1.4 to 88.8 µM
IC50 (Leishmania donovani): 1.4 to 88.8 µM

COc1cc(/C=C/C(=O)c2ccc(OC/C=C(\C)CCC=C(C)C)c(OC)c2)ccc1OCC=C(C)C
inhibition at 10 µg/mL (Leishmania mexicana [1]): -8%
inhibition at 10 µg/mL (Trypanosoma cruzi [2]): 43.9%
IC50 (Trypanosoma cruzi [3]): 30.1 µM
CC50 at 20 h [4]: 825 µM
selectivity ratio [5]: 27.4

COc1ccc(/C=C/C(=O)c2ccc(OCC=C(C)C)c(OC)c2)cc1
inhibition at 10 µg/mL (Leishmania mexicana [1]): 1%
inhibition at 10 µg/mL (Trypanosoma cruzi [2]): 7.9%

COc1ccc(C(=O)/C=C/c2ccc(OC/C=C(\C)CCC=C(C)C)c(OC)c2)cc1OC
inhibition at 10 µg/mL (Leishmania mexicana [1]): 13.5%
inhibition at 10 µg/mL (Trypanosoma cruzi [2]): 22%

COc1cc(/C=C/C(=O)c2ccc(O)cc2)ccc1OC/C=C(\C)CCC=C(C)C
inhibition at 10 µg/mL (Leishmania mexicana [1]): 17.6%
inhibition at 10 µg/mL (Trypanosoma cruzi [2]): 20.4%

COc1cc(C(=O)/C=C/c2cc(OC)c(OC)c(OC)c2)ccc1OC/C=C(\C)CCC=C(C)C
inhibition at 10 µg/mL (Leishmania mexicana [1]): 2.1%
inhibition at 10 µg/mL (Trypanosoma cruzi [2]): -0.8%

COc1ccc(/C=C/C(=O)c2ccc(OC/C=C(\C)CCC=C(C)C)cc2)cc1
IC50 (Leishmania major): 1.4 to 88.8 µM
IC50 (Leishmania donovani): 1.4 to 88.8 µM

COc1cc(/C=C/C(=O)c2cc(OC)c(OC)c(OC)c2)ccc1OCC=C(C)C
inhibition at 10 µg/mL (Leishmania mexicana [1]): 71.3%
inhibition at 10 µg/mL (Trypanosoma cruzi [2]): 84%
IC50 (Leishmania mexicana [6]): 16.2 µM
IC50 (Trypanosoma cruzi [3]): 17.5 µM
CC50 at 20 h [4]: 1310 µM
selectivity ratio [7]: 80.9
selectivity ratio [5]: 75.1
Activity (Leishmania mexicana [9]): Active
Activity (Leishmania mexicana [10]): Active
Activity (Leishmania mexicana [11]): Active
Activity (Leishmania mexicana [12]): Active
Activity (Trypanosoma cruzi [13]): Dose-dependent effect

COc1ccc(C(=O)/C=C/c2ccc(OC/C=C(\C)CCC=C(C)C)c(OC)c2)cc1
inhibition at 10 µg/mL (Leishmania mexicana [1]): 0.7%
inhibition at 10 µg/mL (Trypanosoma cruzi [2]): 13.7%

CC(C)=CCC/C(C)=C/CC/C(C)=C/COc1ccccc1/C=C/C(=O)c1ccccc1
IC50 (Leishmania major): 1.4 to 88.8 µM
IC50 (Leishmania donovani): 1.4 to 88.8 µM

CC(C)=CCOc1cccc(/C=C/C(=O)c2ccccc2)c1
IC50 (Leishmania major): 1.4 to 88.8 µM
IC50 (Leishmania donovani): 1.4 to 88.8 µM
